Measurements published in ChEMBL document CHEMBL4311941, “Development of Multifunctional Histone Deacetylase 6 Degraders with Potent Antimyeloma Activity” (J Med Chem, 2019).
The source made the active and inactive calls. The rule behind the calls is not given here.

Experiments:
[1] = target: T1, Protein cereblon/Histone deacetylase 4 (Homo sapiens) (UniProt P56524+Q96SW2); experiment: Protac activity at CRBN/HDAC4 in human MM1S cells assessed as HDAC4 degradation measured after 6 hrs by Western blot analysis; assay type: cell-based
[2] = target: T2, Protein cereblon/Protein deacetylase HDAC6 (Homo sapiens, UniProt Q9UBN7+Q96SW2); experiment: Protac activity at CRBN/HDAC6 in human MM1S cells assessed as HDAC6 degradation at 3 to 30 nM measured after 6 hrs by Western blot analysis; assay type: cell-based
[3] = target: T2, Protein cereblon/Protein deacetylase HDAC6; experiment: Protac activity at CRBN/HDAC6 in human MM1S cells assessed as HDAC6 degradation at 100 nM measured after 6 hrs in presence of proteasome inhibitor bortezomib by Western blot analysis; assay type: cell-based
MM1.S [4] = experiment: Induction of apoptosis in human MM1S cells assessed as cleavage of PARP measured after 48 hrs by Western blot analysis; assay type: functional, cell-based
MM1.S [5] = experiment: Effect on IKZF3 mRNA expression in human MM1S cells at 100 nM measured after 6 hrs by SYBR green dye-based qRT-PCR analysis; assay type: functional, cell-based
In short: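 After treatment, MM1S cells washed twice with cold PBS. Total RNA extracted and normalized, then reverse-transcribed. 10 ng cDNA amplified with SYBR Green: 50 °C 2 min, 95 °C 2 min, then 40 cycles of 95 °C 1 s / 60 °C 30 s, followed by a melt curve. Expression calculated by the 2−ΔΔCt method.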

[6] = target: T2, Protein cereblon/Protein deacetylase HDAC6; experiment: Protac activity at CRBN/HDAC6 in human MM1S cells assessed as induction of alpha tubulin acetylation at 100 nM measured after 6 hrs in presence of proteasome inhibitor MG132 by Western blot analysis; assay type: cell-based
[7] = target: T3, Cereblon/Ikaros (Homo sapiens) (UniProt Q96SW2+Q13422); experiment: Protac activity at CRBN/IKZF1 in human MM1S cells assessed as IKZF1 degradation at 100 nM measured after 6 hrs in presence of E3 ligase ligand pomalidomide by Western blot analysis; assay type: cell-based
[8] = target: T2, Protein cereblon/Protein deacetylase HDAC6; experiment: Protac activity at CRBN/HDAC6 in human A431 cells assessed as HDAC6 degradation up to 10 uM incubated for 6 hrs by Western blot analysis; assay type: cell-based
[9] = target: T2, Protein cereblon/Protein deacetylase HDAC6; experiment: Protac activity at CRBN/HDAC6 in human MM1S cells assessed as induction of alpha tubulin acetylation measured after 6 hrs by Western blot analysis; assay type: cell-based
[10] = target: T3, Cereblon/Ikaros (Homo sapiens); experiment: Protac activity at CRBN/IKZF1 in human MM1S cells assessed as IKZF1 degradation at 100 nM measured after 6 hrs in presence of NAE inhibitor MLN 4924 by Western blot analysis; assay type: cell-based
In short: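 MM1S cells seeded at 1 × 10^6 per well overnight. Pretreated 1 h with pomalidomide, Next-A, MLN 4924 or DMSO, then given 100 nM degrader or DMSO for 6 h. Lysed in RIPA with protease inhibitors, 10−40 μg protein run on SDS-PAGE and transferred to PVDF. Blots probed for IKZF1/IKZF3, detected by ECL and quantified by densitometry.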

Histone deacetylase 11 = target: T4, Histone deacetylase 11 (Homo sapiens, UniProt Q96DB2); experiment: Inhibition of human N-terminal tagged human HDAC11 expressed in HEK293T/17 using Boc-[TFA-Lys]-AMC as substrate preincubated for 10 mins followed by substrate addition and measured after 60 mins by fluorescence assay
T4 sequence (Q96DB2 whole entry): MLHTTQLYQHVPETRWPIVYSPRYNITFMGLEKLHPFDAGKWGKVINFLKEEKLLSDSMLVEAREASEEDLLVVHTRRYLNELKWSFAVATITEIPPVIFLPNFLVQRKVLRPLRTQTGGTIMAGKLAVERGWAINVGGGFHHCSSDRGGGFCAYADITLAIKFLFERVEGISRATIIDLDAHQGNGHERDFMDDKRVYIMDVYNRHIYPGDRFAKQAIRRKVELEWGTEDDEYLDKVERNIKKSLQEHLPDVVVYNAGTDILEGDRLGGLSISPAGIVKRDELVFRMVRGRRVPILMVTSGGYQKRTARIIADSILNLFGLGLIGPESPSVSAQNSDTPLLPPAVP

Histone deacetylase 9 = Histone deacetylase 9 (Homo sapiens, UniProt Q9UKV0); experiment: Inhibition of human N-terminal tagged human HDAC9 expressed in HEK293T/17 using Boc-[TFA-Lys]-AMC as substrate preincubated for 10 mins followed by substrate addition and measured after 60 mins by fluorescence assay
[11] = target: T5, Protein cereblon/Zinc finger protein Aiolos (Homo sapiens) (UniProt Q96SW2+Q9UKT9); experiment: Protac activity at CRBN/IKZF3 in human MM1S cells assessed as IKZF3 degradation at 100 nM incubated for 6 hrs followed by compound washout and measured after 12 hrs by Western blot analysis; assay type: cell-based
In short: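 MM1S cells treated with 100 nM degrader for 6 h, then washed with PBS to remove compound. IKZF3 followed by immunoblot over up to 48 h after washout: RIPA lysate, SDS-PAGE, PVDF transfer, HRP secondary antibody and ECL imaging.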

[12] = target: T1, Protein cereblon/Histone deacetylase 4 (Homo sapiens); experiment: Protac activity at CRBN/HDAC4 in human MM1S cells assessed as HDAC4 degradation at 100 nM measured after 6 hrs in presence of proteasome inhibitor bortezomib by Western blot analysis; assay type: cell-based
MM1.S [13] = experiment: Antiproliferative activity against human MM1S cells assessed as reduction in cell viability measured after 72 hrs by resazurin dye based assay relative to control; assay type: functional
In short: (§1)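 MM1S cells seeded at 1 × 10^4 per well, left overnight, then given compound or DMSO vehicle (added as 5× dosing medium) for 72 h at 37 °C, 5% CO2. Resazurin added (10× solution, 1 mg/mL), then incubated overnight at 37 °C. OD read at 570 and 600 nm. Viability is relative to vehicle, n = 3. Curves fitted as [inhibitor] vs response (three parameters); test range 0.3 nM–3 μM.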

[14] = target: T5, Protein cereblon/Zinc finger protein Aiolos (Homo sapiens); experiment: Protac activity at CRBN/IKZF3 in human MM1S cells assessed as IKZF3 degradation at 100 nM measured after 6 hrs by Western blot analysis; assay type: cell-based
In short: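 Time course in MM1S cells (1 × 10^6 cells per well, seeded overnight) under 100 nM degrader. Whole-cell RIPA lysates analysed by 7.5−12% SDS-PAGE and PVDF immunoblot. Primary antibody at 4 °C overnight, HRP secondary 1 h, ECL detection with densitometry.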

MM1.S [15] = experiment: Antiproliferative activity against human MM1S cells assessed as reduction in cell viability measured after 72 hrs by resazurin dye based assay; assay type: functional; in short: as §1
[16] = target: Protein cereblon/Histone deacetylase 3 (Homo sapiens) (UniProt O15379+Q96SW2); experiment: Protac activity at CRBN/HDAC3 in human MM1S cells assessed as HDAC3 degradation measured after 6 hrs by Western blot analysis; assay type: cell-based
[17] = target: T2, Protein cereblon/Protein deacetylase HDAC6; experiment: Protac activity at CRBN/HDAC6 in human MM1S cells assessed as HDAC6 degradation at 100 nM incubated for 6 hrs followed by compound washout and measured up to 48 hrs by Western blot analysis; assay type: cell-based
In short: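 MM1S cells treated 6 h with 100 nM, washed with PBS to remove compound, then HDAC6 followed by immunoblot for up to 48 h. Lysis in RIPA; SDS-PAGE and PVDF transfer; primary antibody 4 °C overnight, HRP secondary, ECL.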

T2 sequence (Q96SW2 whole entry, looked up): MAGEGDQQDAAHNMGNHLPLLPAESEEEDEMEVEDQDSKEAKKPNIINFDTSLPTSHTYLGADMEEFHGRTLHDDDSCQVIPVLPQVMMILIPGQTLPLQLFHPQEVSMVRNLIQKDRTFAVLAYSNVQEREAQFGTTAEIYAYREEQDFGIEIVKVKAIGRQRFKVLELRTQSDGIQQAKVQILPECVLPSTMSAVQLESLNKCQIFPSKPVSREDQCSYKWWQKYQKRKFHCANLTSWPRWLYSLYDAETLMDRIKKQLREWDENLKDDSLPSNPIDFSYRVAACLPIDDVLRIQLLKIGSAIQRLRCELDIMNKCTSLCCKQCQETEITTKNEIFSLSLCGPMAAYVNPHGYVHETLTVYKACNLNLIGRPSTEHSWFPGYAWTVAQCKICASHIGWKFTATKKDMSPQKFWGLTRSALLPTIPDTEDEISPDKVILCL
T2 sequence (Q9UBN7 whole entry, looked up): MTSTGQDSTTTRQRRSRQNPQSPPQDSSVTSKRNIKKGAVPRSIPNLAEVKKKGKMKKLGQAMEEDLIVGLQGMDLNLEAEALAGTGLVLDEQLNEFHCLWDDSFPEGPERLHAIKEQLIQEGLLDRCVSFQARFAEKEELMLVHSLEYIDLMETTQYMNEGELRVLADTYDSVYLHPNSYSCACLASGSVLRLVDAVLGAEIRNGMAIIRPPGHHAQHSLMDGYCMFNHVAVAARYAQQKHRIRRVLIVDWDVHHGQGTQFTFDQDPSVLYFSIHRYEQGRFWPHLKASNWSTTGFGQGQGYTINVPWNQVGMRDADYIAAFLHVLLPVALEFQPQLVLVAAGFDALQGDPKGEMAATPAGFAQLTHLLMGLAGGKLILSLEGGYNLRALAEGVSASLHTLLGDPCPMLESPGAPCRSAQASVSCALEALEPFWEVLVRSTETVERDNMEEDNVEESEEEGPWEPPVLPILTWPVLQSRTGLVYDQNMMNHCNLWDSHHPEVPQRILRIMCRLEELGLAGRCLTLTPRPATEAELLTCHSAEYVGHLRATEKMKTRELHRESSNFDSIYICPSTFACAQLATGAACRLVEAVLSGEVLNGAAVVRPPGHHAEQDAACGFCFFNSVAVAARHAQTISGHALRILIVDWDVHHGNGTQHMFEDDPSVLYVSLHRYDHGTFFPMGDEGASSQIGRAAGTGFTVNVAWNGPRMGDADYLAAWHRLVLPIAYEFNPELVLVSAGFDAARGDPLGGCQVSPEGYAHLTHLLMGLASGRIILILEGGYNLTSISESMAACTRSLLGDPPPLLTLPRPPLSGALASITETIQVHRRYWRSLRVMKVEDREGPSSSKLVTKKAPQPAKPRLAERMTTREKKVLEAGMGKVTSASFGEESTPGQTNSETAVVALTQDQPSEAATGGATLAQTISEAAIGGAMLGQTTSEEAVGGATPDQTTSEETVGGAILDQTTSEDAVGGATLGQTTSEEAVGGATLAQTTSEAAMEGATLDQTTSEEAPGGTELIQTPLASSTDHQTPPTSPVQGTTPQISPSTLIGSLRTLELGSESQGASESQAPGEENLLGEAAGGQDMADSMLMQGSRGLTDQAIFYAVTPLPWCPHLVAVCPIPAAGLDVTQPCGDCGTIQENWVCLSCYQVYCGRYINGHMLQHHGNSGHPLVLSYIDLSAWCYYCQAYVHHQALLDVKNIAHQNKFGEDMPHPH
T1 sequence (P56524 whole entry, looked up): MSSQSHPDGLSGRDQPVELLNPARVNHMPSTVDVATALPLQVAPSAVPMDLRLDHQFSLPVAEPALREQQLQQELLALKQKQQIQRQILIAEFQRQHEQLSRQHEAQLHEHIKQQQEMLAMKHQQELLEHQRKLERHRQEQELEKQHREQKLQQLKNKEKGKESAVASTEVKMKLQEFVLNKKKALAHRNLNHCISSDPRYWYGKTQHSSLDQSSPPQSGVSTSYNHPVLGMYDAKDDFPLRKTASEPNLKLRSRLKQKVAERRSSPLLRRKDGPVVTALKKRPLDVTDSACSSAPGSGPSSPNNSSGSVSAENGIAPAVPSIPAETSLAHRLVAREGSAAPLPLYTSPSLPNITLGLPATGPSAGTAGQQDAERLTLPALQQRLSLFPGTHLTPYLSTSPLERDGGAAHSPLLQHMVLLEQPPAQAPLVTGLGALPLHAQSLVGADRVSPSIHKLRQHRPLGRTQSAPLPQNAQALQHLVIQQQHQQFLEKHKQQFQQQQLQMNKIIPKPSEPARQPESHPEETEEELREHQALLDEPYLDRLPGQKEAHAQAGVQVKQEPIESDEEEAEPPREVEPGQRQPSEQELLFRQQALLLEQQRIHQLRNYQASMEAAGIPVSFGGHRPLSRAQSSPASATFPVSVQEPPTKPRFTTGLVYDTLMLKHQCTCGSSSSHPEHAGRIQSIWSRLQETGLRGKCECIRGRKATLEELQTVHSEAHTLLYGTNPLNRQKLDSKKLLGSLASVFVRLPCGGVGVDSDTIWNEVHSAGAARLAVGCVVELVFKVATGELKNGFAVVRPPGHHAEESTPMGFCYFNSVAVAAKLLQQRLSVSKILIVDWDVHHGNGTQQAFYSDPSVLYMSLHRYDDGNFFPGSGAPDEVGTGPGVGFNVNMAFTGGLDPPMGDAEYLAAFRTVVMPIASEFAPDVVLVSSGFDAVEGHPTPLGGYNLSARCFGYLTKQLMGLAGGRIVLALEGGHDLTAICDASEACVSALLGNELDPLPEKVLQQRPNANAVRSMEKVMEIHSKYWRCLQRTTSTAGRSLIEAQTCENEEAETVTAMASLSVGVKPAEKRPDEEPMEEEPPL
T1 sequence (Q96SW2 whole entry, looked up): as the sequence (Q96SW2 whole entry, looked up) above
T5 sequence (Q96SW2 whole entry, looked up): as above
T5 sequence (Q9UKT9 whole entry, looked up): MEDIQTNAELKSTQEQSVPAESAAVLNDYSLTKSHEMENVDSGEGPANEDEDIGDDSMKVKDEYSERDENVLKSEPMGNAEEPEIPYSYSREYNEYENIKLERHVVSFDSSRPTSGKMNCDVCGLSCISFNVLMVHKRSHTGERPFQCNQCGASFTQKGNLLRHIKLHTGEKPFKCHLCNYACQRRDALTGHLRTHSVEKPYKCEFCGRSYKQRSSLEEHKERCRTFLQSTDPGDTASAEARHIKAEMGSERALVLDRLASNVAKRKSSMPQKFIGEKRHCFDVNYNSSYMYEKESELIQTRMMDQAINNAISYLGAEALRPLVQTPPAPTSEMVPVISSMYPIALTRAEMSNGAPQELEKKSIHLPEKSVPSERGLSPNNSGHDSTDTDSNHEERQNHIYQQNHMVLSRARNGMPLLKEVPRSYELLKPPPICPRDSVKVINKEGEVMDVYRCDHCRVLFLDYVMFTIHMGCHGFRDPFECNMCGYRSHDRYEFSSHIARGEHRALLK
Chain of Histone deacetylase 9 (Q9UKV0 whole entry): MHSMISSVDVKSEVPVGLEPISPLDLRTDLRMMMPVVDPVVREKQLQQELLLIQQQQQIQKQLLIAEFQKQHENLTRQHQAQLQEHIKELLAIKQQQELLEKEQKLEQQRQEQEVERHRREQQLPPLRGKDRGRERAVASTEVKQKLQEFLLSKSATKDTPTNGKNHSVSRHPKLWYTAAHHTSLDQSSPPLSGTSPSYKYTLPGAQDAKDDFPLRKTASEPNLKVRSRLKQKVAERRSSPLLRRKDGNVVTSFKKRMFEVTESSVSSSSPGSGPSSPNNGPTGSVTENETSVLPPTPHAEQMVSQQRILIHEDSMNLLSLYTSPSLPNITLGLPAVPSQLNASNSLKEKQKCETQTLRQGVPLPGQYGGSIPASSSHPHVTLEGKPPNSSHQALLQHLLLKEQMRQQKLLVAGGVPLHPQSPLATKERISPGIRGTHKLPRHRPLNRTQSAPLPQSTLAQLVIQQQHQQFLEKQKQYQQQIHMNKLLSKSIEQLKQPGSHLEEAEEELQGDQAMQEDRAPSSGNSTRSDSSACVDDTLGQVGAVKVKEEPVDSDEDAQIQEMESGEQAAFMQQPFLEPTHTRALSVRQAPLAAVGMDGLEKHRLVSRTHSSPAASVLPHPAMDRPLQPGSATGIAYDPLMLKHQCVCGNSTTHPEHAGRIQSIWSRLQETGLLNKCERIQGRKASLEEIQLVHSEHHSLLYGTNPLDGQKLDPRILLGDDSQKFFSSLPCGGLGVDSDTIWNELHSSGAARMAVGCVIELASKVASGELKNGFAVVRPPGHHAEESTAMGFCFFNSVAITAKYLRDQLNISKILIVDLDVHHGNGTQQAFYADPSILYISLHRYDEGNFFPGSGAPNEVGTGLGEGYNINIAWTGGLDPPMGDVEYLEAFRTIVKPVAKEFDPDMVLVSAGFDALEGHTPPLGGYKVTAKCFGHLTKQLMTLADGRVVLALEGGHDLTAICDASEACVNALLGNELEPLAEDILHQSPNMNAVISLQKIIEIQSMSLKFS
Chain of Protein cereblon/Histone deacetylase 3 (Homo sapiens) (O15379 whole entry, looked up): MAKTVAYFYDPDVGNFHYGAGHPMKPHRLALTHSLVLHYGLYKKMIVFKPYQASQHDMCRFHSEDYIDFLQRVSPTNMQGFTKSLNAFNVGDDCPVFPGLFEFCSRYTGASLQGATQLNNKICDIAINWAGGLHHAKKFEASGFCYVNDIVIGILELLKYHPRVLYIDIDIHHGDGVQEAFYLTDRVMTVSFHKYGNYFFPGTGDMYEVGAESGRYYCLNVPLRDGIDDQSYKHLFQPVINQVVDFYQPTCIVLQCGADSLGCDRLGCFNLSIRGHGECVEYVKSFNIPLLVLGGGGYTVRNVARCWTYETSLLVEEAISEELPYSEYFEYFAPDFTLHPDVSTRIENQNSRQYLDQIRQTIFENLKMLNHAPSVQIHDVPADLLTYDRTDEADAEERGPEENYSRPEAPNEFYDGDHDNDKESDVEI
Chain of Protein cereblon/Histone deacetylase 3 (Homo sapiens) (Q96SW2 whole entry, looked up): as the sequence (Q96SW2 whole entry, looked up) above

Activity [1]: inactive
Activity [2]: Active
Activity [3]: inactive
Activity [6]: inactive
Activity [7]: Active
Activity [8]: Active
Activity [9]: Dose-dependent effect
Activity [10]: inactive
IC50 (Histone deacetylase 11): 300 to 30000 nM
IC50 (Histone deacetylase 9): 300 to 30000 nM
Activity [11]: inactive
Activity [12]: inactive
Activity [14]: Active
EC50 (MM1.S [15]): 74.9 nM
Activity [16]: inactive
Activity [17]: Active
Structure (SMILES): CCCCN(Cc1ccc(C(=O)NO)cc1)C(=O)Nc1ccc(OCCCCCn2cc(CNc3cccc4c3C(=O)N(C3CCC(=O)NC3=O)C4=O)nn2)cc1 (centres undefined)
Activity (MM1.S [4]): Dose-dependent effect
Activity (MM1.S [5]): Active
Imax (MM1.S [13]): 63.1%
